Measured values of several laboratories.
Lines come from different studies, so protocols differ.
Target: Tyrosine-protein kinase Srms (SRMS, Homo sapiens, UniProt Q9H3Y6)

COc1ncccc1-c1cnn2ccc(N3CCN(C(=O)OC(C)C)CC3)nc12  remaining binding (binding, competition with immobilised ligand; 1 µM): 78%
N#CC1(c2ccccn2)CCN(Cc2cc(C(=O)O)c(=O)n3ccccc23)CC1  remaining binding (cell-free assay, competition with immobilised ligand; 1 µM): 93%
Cn1cc(-c2cccc(N3CCc4c(sc5c4CC(C)(C)C5)C3=O)c2CO)cc(Nc2ccncn2)c1=O  inhibition (enzyme activity, inhibitor; 1 µM): -3%
Cn1cncc1[C@@](O)(COc1ccc(C#N)cc1-c1ccc(OC(F)(F)F)cc1)c1ccc(C#N)cc1  remaining binding (cell-free assay, competition with immobilised ligand; 1 µM): 100%
Cn1cc(-c2cc(F)cc(N3CCn4c(cc5c4CCCC5)C3=O)c2CO)cc(Nc2ccc(N3CCN(C4COC4)CC3)cn2)c1=O  inhibition (enzyme activity, inhibitor; 0.1 µM): 17%
O=c1[nH]c2ccccc2n1C1CCN(Cc2ccc(-c3[nH]c4cc5ncnc5cc4nc3-c3ccccc3)cc2)CC1  remaining signal (cell-free assay; 0.5 µM): 93.1%
Cc1nn(C)cc1-c1nc2c(N3CCN(Cc4ccc(Cl)cc4)CC3)c(Cl)cnc2[nH]1  remaining binding (binding, competition with immobilised ligand; 1 µM): 100%
Nc1ncc(-c2nc(N3CCOCC3)nc(N3CCOCC3)n2)c(C(F)F)n1  remaining binding (cell-free assay, competition with immobilised ligand; 10 µM): 88%
